# pIC50: −log10 of the molar value. Activity calls are given as the source filed them. The rule behind the calls is not given here.
# What was measured:
# KB = experiment: Cytotoxicity against human KB cells after 72 hrs; type: functional, cell-based
# Outline: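 KB cells in EMEM (4.5 g/L glucose, 10% FCS, 1% glutamine) seeded 5 × 10³/well, dosed after 24 h with compound in DMSO (<0.1%). 72 h exposure, then resazurin 2 h; fluorescence ex 560/em 590 nm. IC50 = 50% fluorescence decrease versus untreated; triplicate.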
# [1] = Inhibition of sheep brain tubulin polymerization; set-up: species or system Ovis aries
# Outline: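 Sheep brain tubulin (about 2–3 mg/mL), purified by two assembly–disassembly cycles, in 0.1 M MES, 0.5 mM MgCl₂, 1 mM EGTA, 1 mM GTP, pH 6.6. Assembly followed by turbidity at 350 nm, 37 °C.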
# B16-F10 = experiment: Antiproliferative activity against mouse B16F10 cells after 72 hrs; type: functional, cell-based; settings: B16-F10, 72 h
# Outline: (§1)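 Cells were seeded at 5 × 10³ per well and cultured for 24 h. Test compound in DMSO (under 0.1%) was then added for 72 h. Resazurin was added for 2 h, and fluorescence was read at ex 560 nm / em 590 nm. IC50 was taken as the concentration giving a 50% fall in fluorescence versus untreated cells. Runs were done in triplicate.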
# A549 = experiment: Antiproliferative activity against human A549 cells after 72 hrs; type: functional, cell-based; settings: A549, 72 h; outline: as §1
# MDA-MB-435 = experiment: Antiproliferative activity against human MDA-MB-435 cells after 72 hrs; type: functional, cell-based; settings: MDA-MB-435, 72 h; outline: as §1
# MDA-MB-231 [2] = experiment: Antiproliferative activity against human MDA-MB-231 cells after 72 hrs; type: functional, cell-based; settings: MDA-MB-231, 72 h; outline: as §1
# L1210 = experiment: Antiproliferative activity against mouse L1210 cells after 72 hrs; type: functional, cell-based; settings: L1210, 72 h; outline: as §1
# K562 [3] = experiment: Antiproliferative activity against human K562 cells after 72 hrs; type: functional, cell-based; settings: K562, 72 h; outline: as §1
# HT-29 = experiment: Antiproliferative activity against human HT29 cells after 72 hrs; type: functional, cell-based; settings: HT-29, 72 h; outline: as §1
# HCT-116 [4] = experiment: Antiproliferative activity against human HCT116 cells after 72 hrs; type: functional, cell-based; settings: HCT-116, 72 h; outline: as §1
# K562 [5] = experiment: Cell cycle arrest in human K562 cells assessed as accumulation at G2/M phase at 0.05 uM after 24 hrs by flow cytometry; type: functional
# Outline: (§2)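 Exponentially growing K562 cells exposed to compound or DMSO for 6, 16 or 24 h; cell-cycle phase distribution determined by flow cytometry; data representative of three independent experiments.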
# K562 [6] = experiment: Cell cycle arrest in human K562 cells assessed as accumulation at G2/M phase at 1 uM after 24 hrs by flow cytometry; type: functional; settings: in the assay text read “at 0.1 uM” for “at 1 uM”; outline: as §2
# K562 [7] = experiment: Cell cycle arrest in human K562 cells assessed as accumulation at G2/M phase at 0.5 uM after 24 hrs by flow cytometry; type: functional; outline: as §2
# K562 [8] = experiment: Cell cycle arrest in human K562 cells assessed as accumulation at G2/M phase at 0.05 uM after 16 hrs by flow cytometry; type: functional; outline: as §2
# K562 [9] = experiment: Cell cycle arrest in human K562 cells assessed as accumulation at G2/M phase at 1 uM after 16 hrs by flow cytometry; type: functional; outline: as §2
# K562 [10] = experiment: Cell cycle arrest in human K562 cells assessed as accumulation at G2/M phase at 0.5 uM after 16 hrs by flow cytometry; type: functional; outline: as §2
# K562 [11] = experiment: Cell cycle arrest in human K562 cells assessed as accumulation at G2/M phase at 0.05 uM after 6 hrs by flow cytometry; type: functional; outline: as §2
# K562 [12] = experiment: Cell cycle arrest in human K562 cells assessed as accumulation at G2/M phase at 1 uM after 6 hrs by flow cytometry; type: functional; outline: as §2
# K562 [13] = experiment: Cell cycle arrest in human K562 cells assessed as accumulation at G2/M phase at 0.5 uM after 6 hrs by flow cytometry; type: functional; outline: as §2
# K562 [14] = experiment: Cell cycle arrest in human K562 cells assessed as accumulation at G0/G1 phase at 0.05 uM after 6 hrs by flow cytometry; type: functional; outline: as §2
# K562 [15] = experiment: Cell cycle arrest in human K562 cells assessed as accumulation at G0/G1 phase at 1 uM after 6 hrs by flow cytometry; type: functional; outline: as §2
# K562 [16] = experiment: Cell cycle arrest in human K562 cells assessed as accumulation at G0/G1 phase at 0.5 uM after 6 hrs by flow cytometry; type: functional; outline: as §2
# K562 [17] = experiment: Cell cycle arrest in human K562 cells assessed as accumulation at S phase at 0.05 uM after 6 hrs by flow cytometry; type: functional; outline: as §2
# K562 [18] = experiment: Cell cycle arrest in human K562 cells assessed as accumulation at S phase at 1 uM after 6 hrs by flow cytometry; type: functional; outline: as §2
# K562 [19] = experiment: Cell cycle arrest in human K562 cells assessed as accumulation at S phase at 0.5 uM after 6 hrs by flow cytometry; type: functional; outline: as §2
# K562 [20] = experiment: Cell cycle arrest in human K562 cells assessed as accumulation at G0/G1 phase at 0.05 uM after 16 hrs by flow cytometry; type: functional; outline: as §2
# K562 [21] = experiment: Cell cycle arrest in human K562 cells assessed as accumulation at G0/G1 phase at 1 uM after 16 hrs by flow cytometry; type: functional; outline: as §2
# K562 [22] = experiment: Cell cycle arrest in human K562 cells assessed as accumulation at G0/G1 phase at 0.5 uM after 16 hrs by flow cytometry; type: functional; outline: as §2
# K562 [23] = experiment: Cell cycle arrest in human K562 cells assessed as accumulation at S phase at 0.05 uM after 16 hrs by flow cytometry; type: functional; outline: as §2
# K562 [24] = experiment: Cell cycle arrest in human K562 cells assessed as accumulation at S phase at 1 uM after 16 hrs by flow cytometry; type: functional; outline: as §2
# K562 [25] = experiment: Cell cycle arrest in human K562 cells assessed as accumulation at S phase at 0.5 uM after 16 hrs by flow cytometry; type: functional; outline: as §2
# K562 [26] = experiment: Cell cycle arrest in human K562 cells assessed as accumulation at G0/G1 phase at 0.05 uM after 24 hrs by flow cytometry; type: functional; outline: as §2
# K562 [27] = experiment: Cell cycle arrest in human K562 cells assessed as accumulation at G0/G1 phase at 1 uM after 24 hrs by flow cytometry; type: functional; outline: as §2
# K562 [28] = experiment: Cell cycle arrest in human K562 cells assessed as accumulation at G0/G1 phase at 0.5 uM after 24 hrs by flow cytometry; type: functional; outline: as §2
# K562 [29] = experiment: Cell cycle arrest in human K562 cells assessed as accumulation at S phase at 0.05 uM after 24 hrs by flow cytometry; type: functional; outline: as §2
# K562 [30] = experiment: Cell cycle arrest in human K562 cells assessed as accumulation at S phase at 1 uM after 24 hrs by flow cytometry; type: functional; outline: as §2
# K562 [31] = experiment: Cell cycle arrest in human K562 cells assessed as accumulation at S phase at 0.5 uM after 24 hrs by flow cytometry; type: functional; outline: as §2
# K562 [32] = experiment: Induction of apoptosis in human K562 cells assessed as activation of caspase 3 at 0.01 to 1 uM after 24 hrs by microtitre plate fluorimeter; type: functional, cell-based
# Outline: (§3)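 Cells seeded 5 × 10⁴/well, then after 24 h given compound at 1, 0.1 or 0.01 µM, or 0.1% DMSO as negative control, for 24 h. Caspase-3/7 substrate in homogeneous assay buffer added; fluorescence read at 527 nm after 1 h.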
# K562 [33] = experiment: Induction of apoptosis in human K562 cells assessed as activation of caspase 7 at 0.01 to 1 uM after 24 hrs by microtitre plate fluorimeter; type: functional, cell-based; outline: as §3
# HCT-116 [34] = experiment: Induction of apoptosis in human HCT116 cells assessed as activation of caspase 3 at 0.01 to 1 uM after 24 hrs by microtitre plate fluorimeter; type: functional, cell-based; outline: as §3
# HCT-116 [35] = experiment: Induction of apoptosis in human HCT116 cells assessed as activation of caspase 7 at 0.01 to 1 uM after 24 hrs by microtitre plate fluorimeter; type: functional, cell-based; outline: as §3
# MDA-MB-231 [36] = experiment: Induction of apoptosis in human MDA-MB-231 cells assessed as activation of caspase 3 at 0.01 to 1 uM after 24 hrs by microtitre plate fluorimeter; type: functional, cell-based; outline: as §3
# MDA-MB-231 [37] = experiment: Induction of apoptosis in human MDA-MB-231 cells assessed as activation of caspase 7 at 0.01 to 1 uM after 24 hrs by microtitre plate fluorimeter; type: functional, cell-based; outline: as §3
# MDA-MB-231 [38] = experiment: Effect on cell morphology in human MDA-MB-231 cells assessed as change in cell size and shape at 0.050 uM after 24 hrs; type: functional, cell-based
# Outline: (§4)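 MDA-MB231 cells on chamber slides treated 24 h at 50 nM, fixed in 3.7% formaldehyde, permeabilized with 0.1% Triton X-100. Stained for β-tubulin (Alexa 488 secondary), actin (Alexa 546 phalloidin) and nuclei (Hoechst 33342); imaged by fluorescence microscopy at 60× and 100×.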
# MDA-MB-231 [39] = experiment: Effect on cell morphology in human MDA-MB-231 cells assessed as change in cellular mass at 0.050 uM after 24 hrs; type: functional, cell-based; outline: as §4
# [40] = Antitumor activity against human U87 tumor transplanted in chick chorio-allantoic membrane assessed as reduction of tumor volume at 10 uM after 4 days; type: functional, U-87MG ATCC; set-up: scale not given: the % may be the effect or the level left
# Outline: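 U87 glioma cells (5 × 10⁶ in 20 µL medium) grafted on chick CAM on embryonic day 10; size-matched tumors grouped on day 2. 20 µL drug at 10 µM applied locally once daily, days 3–6 of tumor growth; controls got solvent. Volume V = 4/3πr³ from length and width, six tumors per group.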
# MCF7 [41] = experiment: Antiproliferative activity against human MCF7 cells after 72 hrs; type: functional, cell-based; settings: MCF7, 72 h; outline: as §1
# MCF7 [42] = experiment: Cell cycle arrest in human MCF7 cells assessed as accumulation at G2/M phase at 0.1 uM after 24 hrs by flow cytometry
# MCF7 [43] = experiment: Cell cycle arrest in human MCF7 cells assessed as accumulation at G2/M phase at 0.05 uM after 24 hrs by flow cytometry
# MDA-MB-231 [44] = experiment: Cell cycle arrest in human MDA-MB-231 cells assessed as accumulation at G2/M phase at 0.1 uM after 24 hrs by flow cytometry
# MDA-MB-231 [45] = experiment: Cell cycle arrest in human MDA-MB-231 cells assessed as accumulation at G2/M phase at 0.05 uM after 24 hrs by flow cytometry
structure (smiles),measurement,setting,value
CC(C)C1NC(=O)c2[nH]c3ccccc3c2-c2ccccc21 (racemic),pIC50,KB,6.55
same,pIC50,[1],5.77
CC[C@@H]1NC(=O)c2[nH]c3ccccc3c2-c2ccccc21,pIC50,KB,7.43
same,pIC50,[1],5.72
same,pIC50,B16-F10,7.17
same,pIC50,A549,7.30
same,pIC50,MDA-MB-435,7.15
same,pIC50,MDA-MB-231 [2],7.52
same,pIC50,L1210,7.47
same,pIC50,K562 [3],7.15
same,pIC50,HT-29,7.38
same,pIC50,HCT-116 [4],7.38
same,Activity,K562 [5],24.9%
same,Activity,K562 [6],20.3%
same,Activity,K562 [7],44.7%
same,Activity,K562 [8],1.1%
same,Activity,K562 [9],43.4%
same,Activity,K562 [10],51.5%
same,Activity,K562 [11],4.9%
same,Activity,K562 [12],8.1%
same,Activity,K562 [13],32%
same,Activity,K562 [14],0.3%
same,Activity,K562 [15],0.2%
same,Activity,K562 [16],0.2%
same,Activity,K562 [17],94.3%
same,Activity,K562 [18],91.1%
same,Activity,K562 [19],67.8%
same,Activity,K562 [20],1%
same,Activity,K562 [21],2.4%
same,Activity,K562 [22],0.6%
same,Activity,K562 [23],97.6%
same,Activity,K562 [24],52.8%
same,Activity,K562 [25],47.3%
same,Activity,K562 [26],14.6%
same,Activity,K562 [27],7.6%
same,Activity,K562 [28],1.2%
same,Activity,K562 [29],49.1%
same,Activity,K562 [30],69.5%
same,Activity,K562 [31],53.4%
same,Activity,K562 [32],Active
same,Activity,K562 [33],Active
same,Activity,HCT-116 [34],Active
same,Activity,HCT-116 [35],Active
same,Activity,MDA-MB-231 [36],Active
same,Activity,MDA-MB-231 [37],Active
same,Activity,MDA-MB-231 [38],Active
same,Activity,MDA-MB-231 [39],Active
same,Activity,[40],76%
same,pIC50,MCF7 [41],7.40
same,Activity,MCF7 [42],62.6%
same,Activity,MCF7 [43],65.6%
same,Activity,MDA-MB-231 [44],100%
same,Activity,MDA-MB-231 [45],44.5%
COc1cc2c(c(OC)c1OC)-c1ccc(OC)c(=O)cc1[C@@H](NC(C)=O)CC2 [COLCHICINE],pIC50,KB,7.70
same,pIC50,B16-F10,7.54
same,pIC50,MDA-MB-435,7.40
same,pIC50,MDA-MB-231 [2],7.15
same,pIC50,HCT-116 [4],7.40
same,Activity,[40],50%
COc1ccc2[nH]c3c(c2c1)-c1ccccc1[C@H](C)NC3=O,pIC50,KB,5.46
same,pIC50,[1],4.29

# Reference: ChEMBL document CHEMBL1150426, “New C5-alkylated indolobenzazepinones acting as inhibitors of tubulin polymerization: cytotoxic and antitumor activities” (J Med Chem, 2008)
